Source: PubChem BioAssay
NF-kB expr up: activators of NF-kB expression in neurons, primary screen, cell-based, HTS; human neuronal cells, NF-kB reporter expression; hits give high values; fold change at 12.5 µM; actives 1.6% (n = 190,000); in the data active = fold change above about 3.3
p97 ATPase inh: inhibitors of human p97 ATPase, primary screen, biochemical; actives 0.42% (n = 220,000); AID 1481, 2009; recombinant p97 ATPase, Kinase-Glo ATP luminescence, 3 h; Transitional endoplasmic reticulum ATPase (Homo sapiens), P55072; inhibition, % at 8 µM; in the data active = inhibition above about 15%;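 note: 0% = DMSO vehicle and 100% = wells lacking enzyme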
Target sequence (P55072 whole entry, looked up): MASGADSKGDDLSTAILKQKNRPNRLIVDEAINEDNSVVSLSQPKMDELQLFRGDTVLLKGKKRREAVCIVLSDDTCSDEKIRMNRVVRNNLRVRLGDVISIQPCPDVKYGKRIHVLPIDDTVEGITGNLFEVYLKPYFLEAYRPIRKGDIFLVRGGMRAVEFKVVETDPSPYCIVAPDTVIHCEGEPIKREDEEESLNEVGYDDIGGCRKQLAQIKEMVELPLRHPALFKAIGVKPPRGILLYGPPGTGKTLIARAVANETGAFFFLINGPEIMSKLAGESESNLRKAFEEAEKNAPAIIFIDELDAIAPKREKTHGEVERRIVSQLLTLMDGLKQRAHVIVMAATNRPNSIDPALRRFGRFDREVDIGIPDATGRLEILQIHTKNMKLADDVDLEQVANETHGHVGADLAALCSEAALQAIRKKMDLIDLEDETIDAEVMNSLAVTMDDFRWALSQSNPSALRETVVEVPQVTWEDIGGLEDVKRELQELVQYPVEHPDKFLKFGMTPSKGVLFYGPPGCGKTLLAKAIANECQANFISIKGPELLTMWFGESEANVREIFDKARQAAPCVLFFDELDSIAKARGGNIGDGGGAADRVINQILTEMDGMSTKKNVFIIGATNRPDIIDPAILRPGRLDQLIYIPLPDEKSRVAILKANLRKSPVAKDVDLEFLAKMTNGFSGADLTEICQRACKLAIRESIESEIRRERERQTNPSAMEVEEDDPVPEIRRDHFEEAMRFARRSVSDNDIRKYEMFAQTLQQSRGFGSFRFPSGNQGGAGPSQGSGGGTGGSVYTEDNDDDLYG
STAT1 act: STAT1 signaling activators, primary screen, cell-based, HTS, luciferase reporter; NIH 3T3 STAT1-luciferase reporter, IFN-gamma, luminescence; 100% = IFN-gamma alone, no compound; activation (% of control), % at 5.5 µM; AID 932, 2007; actives 2.6% (n = 200,000);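 active = activation above the screen-wide mean activation plus 3 SD, cut at about 130% in these data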;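 note: raw ratio to IFN-gamma control signal so 100% means no change and 0% no light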
APP 5'UTR act: activators of APP 5'UTR luciferase reporter, primary screen, SH-SY5Y cells; SH-SY5Y APP 5'UTR luciferase reporter, luminescence; zero percent = DMSO vehicle wells; activation, % at 2 µM; actives 1% (n = 190,000); AID 1276, 2008;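 active = activation above a set limit, based on mean plus 3 SD of controls, cut at about 140% in these data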
Wee1 stabilizer: Wee1 degradation inhibitors, primary screen, cell-based, HeLa, Wee1K328M-luciferase, luminescence; actives 1.2% (n = 220,000); HeLa Luc-Wee1K328M stability; 100% = proteasome inhibitor MG132 effect; AID 1321, 2008; reporter increase, % at 5 µM; Wee1-like protein kinase (Homo sapiens), P30291;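 active = activation above the mean of all tested compounds plus 3 SD, set per screening run, cut at about 8.8% in these data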;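 note: cells exposed to compound for 20 h before luminescence read; 0% = DMSO alone and 100% = MG132 at 30 µM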
MDM2 E3 inh: MDM2-luciferase reporter signal enhancers, primary screen, MDM2 E3 ligase inhibitor project, cell-based, luminescence, 1536-well; E3 ubiquitin-protein ligase Mdm2 (Homo sapiens), Q00987; actives 0.11% (n = 210,000); cell-based MDM2 ubiquitination luciferase reporter, 2 h; 0 = plate control, 100 = twice control, blank-subtracted; signal enhancement, % at 5 µM;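 active = signal enhancement of 30% or more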;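 note: luminescence tracks abundance of the self-degrading MDM2-luciferase fusion protein; higher signal means inhibition of MDM2 E3 ligase activity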
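System: stable MDM2–luciferase fusion reporter cells / Input: 2000 cells seeded into each well / Schedule: 4 h settle plus 2 h compound, 37 °C / Compound: single-point 5 µM / Buffer or medium: cells held in DMEM / Benchmarks: control and blank well means / Evaluation: percent signal gain over controls, blank-subtracted / Measured by: luciferase luminescence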
Active calls of the source: *; . = no result shown. Hits are enriched below; roughly 4.6% of the tested compounds scored in any of these assays.

SMILES	NF-kB expr up	p97 ATPase inh	STAT1 act	APP 5'UTR act	Wee1 stabilizer	MDM2 E3 inh
COC(=O)c1ccccc1NC(=O)c1ccc(-c2ccc(Br)cc2)o1	0.75	-1	138*	-12	0	4
CCc1cccc(CC)c1NC(=O)CN1C2CCCC1CC(NC(=O)Nc1cccc(OC)c1)C2 (stereo not drawn)	0.94	-1	119	29	3	-10
COc1cccc(C(=O)Nc2nnc(C(C)C)s2)c1	.	-2	136*	198*	0	-39
CN(C)c1cccc(C(=O)N/N=C/c2ccsc2)c1	1	4	125	37	1	-24
Cc1cccc2nc(CSc3ccccc3N)cn12	4.6*	2	140*	132	3	.
COc1ccc(-c2nnc(SCC(=O)/C(C#N)=C(\C)N)o2)cc1	5.1*	1	136*	194*	2	-12
CC1=C(C(=O)OC(C)C)C(c2ccccc2)NC(=S)N1C (stereo not drawn)	1	2	98	5	-1	4
COc1cc(/C=N/NC(N)=S)cc(Br)c1OCc1ccccc1F	1.6	2	129*	20	1	4
CC1CCN(CCCOc2ccc(OCc3ccccc3)cc2)CC1	5.1*	-3	109	7	0	-1
CC(C)CNS(=O)(=O)c1ccc(CCC(=O)N2CCC(C(N)=O)CC2)cc1	0.81	-3	99	1	-1	-17
O=C(OCc1cccc(F)c1)c1ccc2c(c1)-c1ccccc1C2=O	1.5	3	109	3	0	-4
Cc1ccc(C(=O)NCCCc2ccccc2)c(C)c1	1.1	1	136*	160*	1	-15
CC(C)Oc1ccc(C(=O)NC2CCCCC2)cc1	2.7	-3	128	.	0	-7
O=C(N/N=C/c1ccccc1)c1[nH]ncc1Br	2.5	-22	130*	19	-1	-13
CCN(CC(=O)Nc1cc(Cl)ccc1OC)CC(=O)NC1CCS(=O)(=O)C1 (stereo not drawn)	.	2	.	.	-1	.
S=c1[nH]nc(C2CC2)n1Cc1ccco1	1.4	4	99	-3	-2	.
CC(=O)NC(Cc1ccccc1)C(=O)OCC(=O)c1ccc(F)cc1 (stereo not drawn)	1.3	2	98	16	0	3
CSc1nc2ccc(NC(=O)C3CCCO3)cc2s1 (stereo not drawn)	2.1	-4	132*	29	-1	-16
COc1ccc(S(=O)(=O)N(C)C)cc1NCC(=O)Nc1ccc(Br)c(C)c1	1.2	3	92	29	-3	3
COc1ccc(CNC(=O)C(=O)NCCCn2ccnc2)cc1	1.2	-1	100	-7	-4	-5
NC(=O)c1cc(NC(=O)CCCc2nc3ccccc3s2)cc(C(N)=O)c1	.	3	.	.	1	-12
[O-]/C(=C(\C(=S)NCc1ccccc1)[n+]1ccccc1)c1ccc(Cl)cc1	1.1	-3	90	-7	1	-8
O=C(NCCCN1CCOCC1)c1cc(-c2ccccc2)on1	5.5*	10	118	19	-1	8
CN(C)c1ccc(NC(=O)c2ccc3nsnc3c2)cc1	2.6	3	144*	18	5	-11
CC1CCCC/C1=N\NC(=S)Nc1ccccc1 (stereo not drawn)	1.4	0	105	175*	-2	-6
SMILES	NF-kB expr up	p97 ATPase inh	STAT1 act	APP 5'UTR act	Wee1 stabilizer	MDM2 E3 inh
O=C(COC(=O)c1cccc(S(=O)(=O)N2CCc3ccccc32)c1)Nc1ccc(Cl)cn1	1.1	4	97	13	-3	5
O=C(Nc1ccc(-c2cn3ccccc3n2)cc1)c1ccc(Cl)cc1	1.5	0	105	14	-3	-6
COc1cc(C=O)ccc1OCCCOc1ccccc1C(=O)O	1.5	3	148*	127	-2	-4
N#C/C(=C\N1CCOCC1)c1ccccc1	1.4	-5	91	11	-1	-8
N/C(=N\OCc1ccccc1)c1nonc1N	1.8	2	129*	63	2	-16
Cc1ccc(CSc2nc3c(c(N(C)C)n2)CCCC3)cc1	0.94	-9	103	3	-1	-10
CCn1c(C)c(/C=N/Nc2nc3ccccc3s2)c2ccccc21	1.3	-3	117	48	-2	-7
CC(=O)NCCNC(=O)c1ccc(NC2=NC3CS(=O)(=O)CC3S2)cc1 (stereo not drawn)	.	2	.	.	-3	4
Cc1cc(NC(=O)CN2C(=O)NC3(CCCCC3C)C2=O)no1 (stereo not drawn)	1.2	-3	95	1	0	-17
CC(C)CC(NC(=O)OC(C)(C)C)c1cn([C@@H](CCCCNC(=O)OC(C)(C)C)C(=O)N2CCN(C(=O)OC(C)(C)C)CC2)nn1 (stereo partly drawn)	0.65	2	90	-16	10*	.
O=C(Cn1c(-c2cscn2)nc2ccccc21)Nc1ccc2ccccc2c1	0.94	-6	102	5	11*	-16
Oc1cc(NCc2cccnc2)ccc1-c1nc2ccccc2o1	2.5	3	134*	155*	1	-12
O=C(CCC(=O)Nc1ccccc1)NNC(=O)c1cccs1	1	3	97	13	-2	-11
O=C(NCCC1=CCCCC1)NC12CC3CC(CC(C3)C1)C2	1.4	0	144*	173*	5	.
COc1ccc(C(=O)N/N=C/C(C)c2ccccc2)cc1OC (stereo not drawn)	0.87	16*	109	0	0	-21
CCOC(=O)c1ccc(NC(=S)Nc2ccc(Cl)cn2)cc1	1.4	-1	109	23	-2	-6
O=C1NC(=S)S/C1=C\c1ccc(SCc2ccco2)o1	0.91	53*	87	15	1	-4
O=C(O)CCCNc1cc(N2CCC3(CC2)OCCO3)c2noc3c2c1C(=O)c1ccccc1-3	0.44	2	143*	90	3	-1
COC(=O)c1sccc1-c1ccc(/C=N/OC(=O)c2cccs2)o1	.	14	.	.	-1	2
CCOC(=O)n1c(=O)[nH]c2ccc(Br)cc21	1.3	1	108	14	2	-2
Cc1ccc(NCC(=O)NNC2=NCCC2)c(C)c1	1.3	-1	97	-6	3	-12
CC(C)n1cc(CN2CCCC(CO)(Cc3cccc(Cl)c3)C2)cn1 (stereo not drawn)	1	7	89	-5	10*	-7
CCOC(=O)c1ccc(NC(=O)Nc2ncccc2C)cc1	0.95	2	123	50	0	-3
Cc1ccc2c(c1)C(c1ccncc1)=NNC(c1ccccc1)=N2	2.2	6	127	18	2	-6
Cc1ccc(N=Nc2ccc(O)c(/C=N\NC(=O)c3ccc(N)cc3)c2)cc1C	1.4	0	98	1	9.5*	5
